A selection: hits, their analogues and other compounds. The true share with any hit is near 2.2%.
Myeloid diff 2: compounds promoting myeloid differentiation. 360,000 compounds, 1% hits. ER-HoxA9 myeloid progenitors, lysozyme-GFP differentiation, flow cytometry. calls only at 10 µM;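 active = normalized GFP-positive differentiation at or above the plate's own cutoff, the solvent-only control mean plus 3 SD; inconclusive = no clear call, values can overlap the other calls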;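 also: cells exposed to compound for four days before flow analysis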
HNF4A DNA FP: change in binding of human HNF4 alpha to DNA. P41235. HNF4a-FITC DNA binding, fluorescence polarization, 1 h. activity change, % at 10 µM. 360,000 compounds, 0.3% hits. AID 1224865; in the data active = activity change above about 30%, passing the limit was not always enough
CSN deneddyl inh: inhibitors of human CSN-mediated cullin deneddylation; inhibition, % at 12.5 µM; Q92905; Purified CSN, SCF-Nedd8-OG deneddylation, fluorescence polarization; 360,000 compounds, 0.38% hits;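 active = pattern-corrected inhibition above about 35%, with an unprinted fluorescence ratio check between 0.5 and 1.5, limit read from the data, passing the limit was not always enough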
Target sequence (Q92905 whole entry, looked up, one chain of several): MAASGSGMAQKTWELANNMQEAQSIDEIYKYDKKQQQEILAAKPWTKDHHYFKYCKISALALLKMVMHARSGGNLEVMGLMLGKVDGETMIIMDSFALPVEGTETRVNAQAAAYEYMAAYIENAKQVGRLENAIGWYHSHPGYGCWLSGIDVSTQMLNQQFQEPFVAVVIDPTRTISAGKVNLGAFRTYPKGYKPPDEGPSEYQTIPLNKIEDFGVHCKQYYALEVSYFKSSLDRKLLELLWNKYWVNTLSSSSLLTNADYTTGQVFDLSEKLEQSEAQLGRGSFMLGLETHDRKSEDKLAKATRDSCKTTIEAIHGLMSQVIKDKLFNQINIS
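Test system: Human Csn5 produced in HEK293T cells | Compound: 12.5 µM single point | Times: 90 min, room temperature | Signal: Fluorescence polarization readout | Read-out basis: % inhibition of substrate cleavage by Csn5 | Controls: no-enzyme wells high, enzyme-with-substrate wells low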
Granule exo inh: blocks lytic granule exocytosis | TALL-104 LAMP-1 surface exposure, flow cytometry; cells stimulated with thapsigargin and PMA | inhibition, % at 10 µM | 360,000 compounds, 0.66% hits;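 active = inhibition above about 55%, limit read from the data; inconclusive = no clear call, values can overlap the other calls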
Myeloid diff CP1: myeloid differentiation induction | shares compounds with Myeloid diff 2 | 2,300 compounds, 2% hits | calls only | ER-HoxA9 myeloid progenitors, GFP/Mac1 double-positive flow | AID 651706;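 active = share of green or green-and-red cells above 9 and 9% in run 1 or 4 and 3% in run 2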
GFP autofluor: compound fluorescence in myeloid differentiation counter-screen | shares compounds with Myeloid diff 2 | ER-HoxA9 myeloid progenitors, no estrogen, GFP autofluorescence flow cytometry; vehicle wells 0%, positive control 100% | fluorescence response, % (test concentration not listed) | 2,300 compounds, 7.4% hits;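 active = over 5% cells positive for green fluorescent reporter, or over 2% positive for both it and APC stain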
Calls only; n = inactive; u = inconclusive; x = no result shown; + = active, no number.

SMILES	Myeloid diff 2	HNF4A DNA FP	CSN deneddyl inh	Granule exo inh	Myeloid diff CP1	GFP autofluor
COc1ccc2nc(SC(C)C(=O)NC3CCCC3)[nH]c2c1 (centres undefined)	n	n	n	n	x	x
COc1ccc(N(CC(=O)Nc2cc(OC)ccc2OC)S(C)(=O)=O)cc1	n	n	n	n	n	n
Cc1ccc(C(=O)OCC(=O)c2c[nH]c3ccccc23)cc1NC(=O)c1ccco1	n	n	n	n	n	n
CC(C)(C)c1ccc(OCc2ccc(C(=O)NN)o2)cc1	+	n	n	n	n	n
Cc1ccccc1S(=O)(=O)c1c(C)cc(C)n(CC(C)C)c1=O	n	n	n	n	x	x
Cc1ccc(S(=O)(=O)N2CCN(c3ncnc4sccc34)CC2)cc1	n	n	n	n	x	x
Cc1cccc(C)c1-n1nnnc1S(=O)(=O)Cc1ccccc1Cl	n	n	n	n	n	n
Cc1cccc(N=NC(=S)NNc2cccc(C)c2)c1	n	n	n	n	x	x
Cn1c(=O)c2cc(NC(=O)CCc3ccc(O)cc3)ccc2n1Cc1cccc(C(F)(F)F)c1	+	n	n	n	n	n
Cc1cccc(NS(=O)(=O)c2ccc(C(=O)NCC(c3ccco3)N3CCCCC3)cc2)c1C (centres undefined)	n	n	n	n	x	x
COc1cc(C(=O)NCCC(=O)NCCc2ccc(Cl)cc2)cc(OC)c1OC	n	n	n	n	x	x
Cn1c(C(=O)N2CCCC(C(=O)NCc3cccs3)C2)cc2sccc21 (centres undefined)	+	n	n	n	n	n
COC(=O)CSc1nc(C)cc(C(F)(F)F)c1C#N	n	n	n	n	x	x
Oc1ccccc1N=Cc1sc2ccccc2c1Cl	+	n	n	n	n	n
NC(=O)Nc1ccc(Oc2c(F)c(F)c(F)c(F)c2F)cc1	n	n	n	n	n	n
COC(=O)c1[nH]c2cc(OC)c(OC)cc2c1NC(=O)CN1C[C@H]2C[C@@H](C1)c1cccc(=O)n1C2	n	n	n	n	x	x
O=c1c2cc([N+](=O)[O-])ccc2sn1-c1ccccc1	n	n	n	n	x	x
O=C(c1ccc(F)cc1)N1CCN(C(=O)c2cccnc2)CC1	n	n	n	n	x	x
O=C(NCc1cccs1)c1csc([C@@H]2C[C@H](O)[C@@H](CO)O2)n1	n	n	n	n	x	x
CCc1ccc(-c2cc(C(F)(F)F)n3nc(C(=O)Nc4c(C)nn(Cc5ccccc5Cl)c4C)cc3n2)s1	n	n	n	n	x	x
O=C(Nc1ccc(Cl)cn1)c1ccc([N+](=O)[O-])o1	+	n	n	n	n	n
O=CNc1ccc2c3c(cccc13)-c1ccccc1-2	+	n	n	n	n	n
Cn1c(=O)oc2cc(S(=O)(=O)N3CCC(C(=O)N4CCN(c5ccccc5)CC4)CC3)ccc21	n	n	n	n	x	x
Cc1cccc(C2Nc3ccccc3C(=O)N2CCc2ccccc2)n1 (centres undefined)	n	n	n	n	x	x
Cc1ccc(C(=O)COC(=O)[C@@H](NC(=O)c2ccco2)C(C)C)s1	+	n	n	n	n	n
SMILES	Myeloid diff 2	HNF4A DNA FP	CSN deneddyl inh	Granule exo inh	Myeloid diff CP1	GFP autofluor
Cn1ccc2c(-c3ccc(C(C)(C)C)cc3)cc3c(c21)C1CCC3O1 (centres undefined)	+	n	n	n	+	n
COc1cccc(NC(=S)N(CCc2c(C)[nH]c3ccc(C)cc23)Cc2cccs2)c1	n	n	n	n	x	x
COc1ccccc1CN1CCc2c([nH]c3ccccc23)C1	n	n	n	n	x	x
CN(Cc1ccccc1)C(=O)c1ccc(NC(=O)Cc2cccc(NC(=O)C3CCCN(C(=O)C4CCCCC4)C3)c2)cc1 (centres undefined)	n	n	n	n	n	n
COc1ccc(C(=O)Nc2ccc(Cl)c(S(=O)(=O)N3CCOCC3)c2)cc1	n	n	n	n	x	x
c1ccc(-c2sc3ccccc3c2-c2ccc(OCCN3CCCC3)cc2)cc1	n	n	n	n	n	n
CC(C)NC(=O)CN1C(=O)CSc2ccc(S(=O)(=O)N3CCCC3)cc21	n	n	n	n	x	x
O=C(O)c1ccc([N+](=O)[O-])c2c1C(=O)c1ccccc1C2=O	n	n	n	n	x	x
[O-]/[N+](=N\Nc1ccc(Cl)cc1)c1ccccc1	n	n	n	n	x	x
Cc1ccc(C)c(NNC(N)=S)c1	n	n	n	n	x	x
O=C(CC1c2cc(F)ccc2C=C(c2ccsc2)N1c1ccc(C#CCCO)cc1)c1ccco1 (centres undefined)	n	n	n	n	n	n
Cc1ccc(S(=O)(=O)N2CCN(S(=O)(=O)c3ccc(C)cc3)C3OCCOC32)cc1 (centres undefined)	n	n	n	n	n	n

Bioassay records: PubChem BioAssay, several laboratories
